Laboratory results reported in ChEMBL document CHEMBL2384915, “Design, synthesis and biological evaluation of novel 3,4,5-trisubstituted aminothiophenes as inhibitors of p53-MDM2 interaction. Part 2” (Bioorg Med Chem, 2013).

Assays:
A549 [1] = test: Cytotoxicity against human A549 cells expressing wild type p53 after 72 hrs by SRB assay; assay type: functional, cell-based; conditions: A549, 72 h
In short: (§1)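 Seeded cells cultured overnight, then exposed to serial compound concentrations for 72 h. Fixed with 10% (w/v) TCA at 4 °C for 1 h, stained 30 min with 0.4% SRB in 1% acetic acid, washed with 1% acetic acid, and bound dye extracted with unbuffered Tris base. Absorbance read at 515 nm; inhibition computed versus untreated controls. IC50 derived by Logit method, mean of at least two independent tests.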

PC-3 = test: Cytotoxicity against human p53 deficient PC3 cells after 72 hrs by SRB assay; assay type: functional, cell-based; conditions: PC-3, 72 h; in short: as §1
[2] = target: Tumour suppressor p53/oncoprotein Mdm2 (Homo sapiens, UniProt Q00987); test: (§2) Inhibition of p53/MDM2 (1 to 118) (unknown origin) interaction after 1 hr by fluorescence polarization assay; assay type: protein assay
Sequence of Tumour suppressor p53/oncoprotein Mdm2 (Homo sapiens, UniProt Q00987) (P04637 whole entry): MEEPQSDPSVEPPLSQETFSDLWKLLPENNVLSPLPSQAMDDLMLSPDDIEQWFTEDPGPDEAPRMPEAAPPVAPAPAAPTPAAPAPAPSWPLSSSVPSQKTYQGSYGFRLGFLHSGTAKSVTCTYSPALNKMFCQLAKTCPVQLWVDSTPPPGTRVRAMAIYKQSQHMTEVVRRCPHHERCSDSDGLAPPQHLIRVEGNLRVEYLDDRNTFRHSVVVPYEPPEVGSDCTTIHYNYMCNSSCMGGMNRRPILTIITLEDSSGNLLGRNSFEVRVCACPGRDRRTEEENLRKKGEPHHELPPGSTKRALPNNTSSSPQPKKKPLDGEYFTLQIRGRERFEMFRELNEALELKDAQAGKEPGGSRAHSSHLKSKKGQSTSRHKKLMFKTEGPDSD
Sequence of Tumour suppressor p53/oncoprotein Mdm2 (Homo sapiens, UniProt Q00987) (Q00987 whole entry): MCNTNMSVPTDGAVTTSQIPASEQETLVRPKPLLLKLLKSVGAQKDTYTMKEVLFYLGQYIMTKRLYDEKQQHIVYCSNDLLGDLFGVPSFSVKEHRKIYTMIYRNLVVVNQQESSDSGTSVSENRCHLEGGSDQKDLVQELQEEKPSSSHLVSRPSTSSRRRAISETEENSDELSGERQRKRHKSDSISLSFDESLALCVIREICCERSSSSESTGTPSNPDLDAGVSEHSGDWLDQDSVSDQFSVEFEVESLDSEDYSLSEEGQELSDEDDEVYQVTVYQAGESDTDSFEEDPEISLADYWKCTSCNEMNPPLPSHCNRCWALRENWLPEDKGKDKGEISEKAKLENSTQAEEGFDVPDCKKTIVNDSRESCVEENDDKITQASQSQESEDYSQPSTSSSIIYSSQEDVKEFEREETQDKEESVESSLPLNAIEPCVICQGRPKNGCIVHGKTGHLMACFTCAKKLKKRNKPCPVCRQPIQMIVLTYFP

A549 [3] = test: Selectivity ratio of IC50 for human p53 deficient PC3 cells to IC50 for human A549 cells expressing wild type p53; assay type: functional
[4] = target: Tumour suppressor p53/oncoprotein Mdm2 (Homo sapiens, UniProt P04637+Q00987); test: as §2; assay type: protein assay
Sequence of Tumour suppressor p53/oncoprotein Mdm2 (Homo sapiens, UniProt P04637+Q00987) (P04637 whole entry): as the sequence (P04637 whole entry) above
Sequence of Tumour suppressor p53/oncoprotein Mdm2 (Homo sapiens, UniProt P04637+Q00987) (Q00987 whole entry): as the sequence (Q00987 whole entry) above

In the case of `COC(=O)c1c(N)sc(-c2ccc(Cl)cc2)c1-c1ccc(Cl)cc1`, the IC50 (A549 [1]) is reported as 5.04 µM and the IC50 (PC-3) is reported as 2.78 µM.

In the case of `Nc1sc(-c2ccc(Cl)cc2)c(-c2ccc(Cl)cc2)c1C(=O)NC1CC1`, the IC50 (A549 [1]) is reported as 1.95 µM and the IC50 (PC-3) is reported as 3.68 µM.

With `Nc1sc(-c2ccc(Cl)cc2)c(-c2ccc(Cl)cc2)c1C(=O)NC1CCCCC1` the IC50 (A549 [1]) was 2.41 µM and the IC50 (PC-3) was 7.3 µM.

For `Nc1sc(-c2ccc(Cl)cc2)c(-c2ccc(Cl)cc2)c1C(=O)N1CCCC1`, the IC50 (A549 [1]) was 0.89 µM and the IC50 (PC-3) was 6.22 µM.

Compound `Nc1sc(-c2ccccc2)c(-c2ccc(Cl)cc2)c1C(=O)NCc1ccccc1` has a Ki [2] of 1.14 µM, an IC50 (A549 [1]) of 8.51 µM and an IC50 (PC-3) of 22.8 µM.

With `Nc1sc(-c2ccc(F)cc2)c(-c2ccc(Cl)cc2)c1C(=O)NC1CC1` the “Ratio IC50” value (A549 [3]) was >5, the Ki [2] was 0.34 µM and the IC50 (A549 [1]) was 3 µM. It also gave an IC50 (PC-3) of 27.9 µM.

With `Nc1sc(-c2ccc(F)cc2)c(-c2ccc(Cl)cc2)c1C(=O)N1CCCC1` the Ki [2] was 1.22 µM, the IC50 (A549 [1]) was 18.8 µM and the IC50 (PC-3) was 20.4 µM.

Work on `Nc1sc(-c2ccc(F)cc2)c(-c2ccc(Cl)cc2)c1C(=O)N1CCOCC1` yielded a Ki [2] of 0.22 µM, an IC50 (A549 [1]) of 12.7 µM and an IC50 (PC-3) of 25.1 µM.

`Nc1sc(-c2ccc(F)cc2)c(-c2ccc(Cl)cc2)c1C(=O)NCc1ccccc1` was tested, and the Ki [2] was 0.6 µM, the IC50 (A549 [1]) was 9.95 µM and the IC50 (PC-3) was 25.8 µM.

In the case of `Nc1sc(-c2ccc(Br)cc2)c(-c2ccc(Cl)cc2)c1C(=O)NC1CC1`, the Ki [2] is reported as 2.18 µM, the IC50 (A549 [1]) is reported as > 50 µM and the IC50 (PC-3) is reported as 37.3 µM.

In the case of `Nc1sc(-c2ccc(Br)cc2)c(-c2ccc(Cl)cc2)c1C(=O)NC1CCCCC1`, the Ki [2] is reported as 1.06 µM, the IC50 (A549 [1]) is reported as 9.59 µM and the IC50 (PC-3) is reported as 28.4 µM.

For `Nc1sc(-c2ccc(Br)cc2)c(-c2ccc(Cl)cc2)c1C(=O)N1CCCC1`, the “Ratio IC50” value (A549 [3]) was >5, the Ki [2] was 0.75 µM and the IC50 (A549 [1]) was 7.46 µM. It also gave an IC50 (PC-3) of 37.5 µM.

For `Nc1sc(-c2ccc(Br)cc2)c(-c2ccc(Cl)cc2)c1C(=O)N1CCOCC1`, the “Ratio IC50” value (A549 [3]) was >5, the Ki [2] was 1.48 µM and the IC50 (A549 [1]) was 7.49 µM. For the same compound, the IC50 (PC-3) was > 50 µM.

With `Nc1sc(-c2ccc(Br)cc2)c(-c2ccc(Cl)cc2)c1C(=O)NCc1ccccc1` the Ki [2] was 0.76 µM, the IC50 (A549 [1]) was 18.7 µM and the IC50 (PC-3) was > 50 µM.

With `Nc1sc(-c2ccc([N+](=O)[O-])cc2)c(-c2ccc(Cl)cc2)c1C(=O)NC1CC1` the Ki [4] was “Not Active”.

With `Nc1sc(-c2ccc([N+](=O)[O-])cc2)c(-c2ccc(Cl)cc2)c1C(=O)NC1CCCCC1` the Ki [4] was “Not Active”, the IC50 (A549 [1]) was 15 µM and the IC50 (PC-3) was 25.9 µM.

For `Nc1sc(-c2ccc([N+](=O)[O-])cc2)c(-c2ccc(Cl)cc2)c1C(=O)N1CCCC1`, the Ki [4] was “Not Active”, the IC50 (A549 [1]) was 10.7 µM and the IC50 (PC-3) was 42.6 µM.

In the case of `Nc1sc(-c2ccc([N+](=O)[O-])cc2)c(-c2ccc(Cl)cc2)c1C(=O)N1CCCCC1`, the Ki [4] is reported as “Not Active”.

`Nc1sc(-c2ccc([N+](=O)[O-])cc2)c(-c2ccc(Cl)cc2)c1C(=O)N1CCOCC1` was tested, and the Ki [4] was “Not Active”, the IC50 (A549 [1]) was 16.7 µM and the IC50 (PC-3) was > 50 µM.

For `Nc1sc(-c2ccc(Cl)cc2)c(-c2ccc(Cl)cc2)c1C(=S)NC1CC1`, the Ki [2] was 0.086 µM, the IC50 (A549 [1]) was 8.28 µM and the IC50 (PC-3) was 22.1 µM.

`Nc1sc(-c2ccc(Cl)cc2)c(-c2ccc(Cl)cc2)c1C(=S)NC1CCCC1` showed a Ki [2] of 0.17 µM, an IC50 (A549 [1]) of 22.1 µM and an IC50 (PC-3) of 29 µM.

In the case of `Nc1sc(-c2ccc(Cl)cc2)c(-c2ccc(Cl)cc2)c1C(=S)NC1CCCCC1`, the Ki [2] is reported as 0.32 µM, the IC50 (A549 [1]) is reported as 7.41 µM and the IC50 (PC-3) is reported as 27.7 µM.

With `CC(C)(C)NC(=S)c1c(N)sc(-c2ccc(Cl)cc2)c1-c1ccc(Cl)cc1` the Ki [2] was 0.58 µM, the IC50 (A549 [1]) was > 50 µM and the IC50 (PC-3) was 34 µM.

With `CCOC(=O)c1c(N)[nH]c(-c2ccc(Cl)cc2)c1-c1ccc(Cl)cc1` the “Ratio IC50” value (A549 [3]) was >5, the Ki [2] was 1.24 µM and the IC50 (A549 [1]) was 2.53 µM. For the same compound, the IC50 (PC-3) was 16.1 µM.

Compound `Nc1[nH]c(-c2ccc(Cl)cc2)c(-c2ccc(Cl)cc2)c1C(=O)NC1CC1` has a Ki [2] of 0.53 µM, an IC50 (A549 [1]) of 4.62 µM and an IC50 (PC-3) of 19.3 µM.

With `O=C1CC(c2ccccc2)c2c(sc(-c3ccc(Cl)cc3)c2-c2ccc(Cl)cc2)N1` (stereo unspecified) the IC50 (A549 [1]) was 17.2 µM and the IC50 (PC-3) was > 50 µM.

For `O=C1CC(c2cccs2)c2c(sc(-c3ccc(Cl)cc3)c2-c2ccc(Cl)cc2)N1` (stereo unspecified), the IC50 (A549 [1]) was 20.2 µM and the IC50 (PC-3) was > 50 µM.

With `O=C1CC(c2ccco2)c2c(sc(-c3ccc(Cl)cc3)c2-c2ccc(Cl)cc2)N1` (stereo unspecified) the IC50 (A549 [1]) was 25.4 µM and the IC50 (PC-3) was > 50 µM.

For `Clc1ccc(-c2sc3ncnc(NC4CC4)c3c2-c2ccc(Cl)cc2)cc1`, the IC50 (A549 [1]) was 42.8 µM and the IC50 (PC-3) was > 50 µM.

In the case of `Clc1ccc(-c2sc3ncnc(NC4CCCCC4)c3c2-c2ccc(Cl)cc2)cc1`, the IC50 (A549 [1]) is reported as > 50 µM and the IC50 (PC-3) is reported as > 50 µM.

For `Clc1ccc(-c2sc3ncnc(N4CCCCC4)c3c2-c2ccc(Cl)cc2)cc1`, the IC50 (A549 [1]) was > 50 µM and the IC50 (PC-3) was > 50 µM.

`Clc1ccc(-c2sc3ncnc(N4CCOCC4)c3c2-c2ccc(Cl)cc2)cc1` was tested, and the IC50 (A549 [1]) was > 50 µM and the IC50 (PC-3) was > 50 µM.

Work on `Nc1sc(-c2ccccc2)c(-c2ccc(Cl)cc2)c1C(=O)NC1CC1` yielded a Ki [2] of 0.63 µM, an IC50 (A549 [1]) of 4.3 µM and an IC50 (PC-3) of 17.1 µM.

With `Nc1sc(-c2ccccc2)c(-c2ccc(Cl)cc2)c1C(=O)N1CCCC1` the Ki [2] was 1.96 µM, the IC50 (A549 [1]) was 5.8 µM and the IC50 (PC-3) was 22.2 µM.

Work on `Nc1sc(-c2ccccc2)c(-c2ccc(Cl)cc2)c1C(=O)N1CCOCC1` yielded a Ki [2] of 0.28 µM, an IC50 (A549 [1]) of 14.2 µM and an IC50 (PC-3) of 29.3 µM.

In the case of `COc1ccc(C2=N[C@@H](c3ccc(Cl)cc3)[C@@H](c3ccc(Cl)cc3)N2C(=O)N2CCNC(=O)C2)c(OC(C)C)c1` [NUTLIN-3], the IC50 (A549 [1]) is reported as 4.62 µM and the IC50 (PC-3) is reported as 20 µM.
